Rows were chosen to be rich in hits. Some 6.4% of all compounds tested hit in one or more screens of this group.
H69AR inhibit: blocks growth of human H69AR lung tumor cells. H69AR lung tumor viability, ATP luminescence, 72 h; stronger effect = lower value. viability, % at 10 µM. 85,000 compounds, 6% hits;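 active = viability at or below 40%; inactive = viability above 40%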;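 also: multidrug resistant small cell line overexpressing MRP-1 efflux transporter; 100% = mean luminescence of untreated control wells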
Fibroblast inh: blocks proliferation of human lung fibroblasts. viability, % at 10 µM. LL 47 human lung fibroblast viability, ATP luminescence; stronger effect = lower value. AID 719. 85,000 compounds, 1.1% hits;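 active = viability at or below 50% in the single dose screen; inactive = viability above 50%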;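 also: compound exposure lasted 72 h before the ATP readout; 100% = median luminescence of untreated cell-only wells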
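material = human LL 47 lung fibroblast cells | dosing = compounds added from tenfold dosing solution, 0.1% DMSO final | timing = overnight cell rest, 72 h compound treatment at 37 °C | measured by = CellTiter-Glo luminescence measuring cellular ATP | evaluation = % viability versus median cells-only luminescence | control set = cell-only wells, no compound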
HUVEC prolif 384: human endothelial cell proliferation inhibition; HUVEC proliferation, CellTiter-Glo luminescence, 72 h; stronger effect = lower value; 86,000 compounds, 1.1% hits; viability, % at 10 µM (by protocol);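 active = viability at or below 30%; inactive = viability above 30%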;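 also: 100% = median luminescence of DMSO-only cell control wells on each plate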
Ecoli WT expand: blocks growth of wild type E. coli BW25113; 98,000 compounds, 0.15% hits; growth inhibition, % at 100 µM; OD600 absorbance;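 active = growth inhibition above about 50% at one test dose, limit read from the data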;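 also: growth measured after 20 h incubation at 37 °C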
tolC growth inh: growth inhibitors of E. coli BW25113 tolC mutant; OD615; growth inhibition, % at 10 µM (by protocol); 65,000 compounds, 2.2% hits; AID 573;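 active = growth inhibition at or above a cutoff equal to the mean over every tested compound plus 3 SD, cut at about 60% in these data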;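 also: growth measured after 20 h incubation at 37 °C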
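Test system: E. coli BW25113 ΔtolC::kan bacteria | Medium: Kanamycin-containing LB broth (50 µg/mL) | Dosing: One dose of 10 µM final | Times: 20 h incubation with compound, 37 °C | Detection: Optical density read at 615 nm | Read-out basis: Percent growth inhibition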
Jurkat viability: reduces viability or proliferation of Jurkat cells; Jurkat E6.1 viability, ATP luminescence, 48 h; inhibition, % at 4 µM; 56,000 compounds, 1.2% hits;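 active = inhibition above the mean inhibition of all tested compounds plus 3 SD, cut at about 28% in these data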
Starred values were filed as active, the others as inactive; · = no result shown.

SMILES	H69AR inhibit	Fibroblast inh	HUVEC prolif 384	Ecoli WT expand	tolC growth inh	Jurkat viability
Cc1nn(-c2ccccn2)c(C)c1Oc1ccccc1O	86	89	99	2	5	-1
CC(C)=CCC/C(C)=C/CCC(C)NCCN1CCNCC1 (stereo not drawn)	52	14*	61	22	-4	4
O=C(c1cccs1)N(C(=O)c1cccs1)c1ccc(Br)cn1	27*	91	79	15	·	·
CC(C)(C)OC(=O)NCCCCCc1nnc(SCC(=O)Nc2cccc(Cl)c2)o1	88	95	89	4	32	1
Cn1nc(C(=O)Nc2cccc(C(F)(F)F)c2)c2ccccc2c1=O	·	·	·	-7	·	·
Cc1cc(C(=O)OCC(=O)NCCCN2CCCC2=O)c2ccccc2n1	89	103	95	0	·	·
COC(=O)c1ccccc1NC(=O)c1ccc(-c2cccc(Cl)c2)o1	12*	86	52	-12	·	·
CC1CCc2c(C(=O)N3CCN(S(=O)(=O)c4cccs4)CC3)csc2C1 (stereo not drawn)	100	104	99	-14	5	2
CCN(Cc1ccncc1)S(=O)(=O)c1ccc(C(C)=O)cc1	56	100	101	-8	0	30*
COC(=O)C1CCN(S(=O)(=O)c2ccc(OC)cc2)CC1	107	98	99	-5	·	·
Cc1cnnn1-c1ccc(C(=O)CCl)cc1	0.0*	54	65	98*	·	·
CC1CCc2nc(NC(=O)c3cc(C(C)(C)C)nn3C)sc2C1 (stereo not drawn)	83	92	97	·	67*	-11
Cc1cc(C)n(-c2nnc(C)n2/N=C/c2cc(Br)ccc2OCc2ccccc2)n1	26*	67	41	7	22	-6
OC(CN1CCN(Cc2ccc3c(c2)OCO3)CC1)c1c[nH]c2ccccc12 (stereo not drawn)	47	68	100	14	·	·
COc1ccccc1NC(=O)CN1CCN(CC(=O)Nc2ccc(Cl)c(C(F)(F)F)c2)CC1	27*	83	66	-2	26	-8
Cn1c(SCC(=O)N2CCCCCC2)nc2c([nH]c3ccccc32)c1=O	38*	67	81	-12	4	·
Cc1ccc(C)c(S(=O)(=O)Nc2ccc3scnc3c2)c1	17*	·	63	7	15	92*
O=c1cc(CN2CCN(Cc3ccccc3)CC2)c2cc(Cl)ccc2o1	105	96	98	3	13	-5
O=C1CN(C(=O)CCCc2c[nH]c3ccccc23)c2ccccc2N1	86	94	85	10	20	-4
CCOC(=O)CNC(=O)c1ccccc1	98	99	106	7	·	·
Cc1nn(-c2ccccc2)c(C)c1C(=O)OCC(=O)NC(=O)NC1CCCC1	67	99	97	8	·	·
Cc1ccc(N(CC(O)Cn2c3ccccc3c3ccccc32)S(C)(=O)=O)cc1 (stereo not drawn)	32*	92	54	-17	·	·
c1ccc(-c2nnc3sc(-c4cc5ccccc5o4)nn23)cc1	32*	111	65	-7	-19	-5
O=C(CN1CCN(c2ncc(C(F)(F)F)cc2Cl)CC1)NCCNc1ncc(C(F)(F)F)cc1Cl	3.8*	102	76	5	·	·
O=C(CC(=O)N/N=C\c1c(Cl)cccc1Cl)NCc1ccccc1	·	·	·	-5	·	·
SMILES	H69AR inhibit	Fibroblast inh	HUVEC prolif 384	Ecoli WT expand	tolC growth inh	Jurkat viability
Cc1cccc(NC(=S)NC(NC(=O)OCc2ccccc2)C(Cl)(Cl)Cl)c1 (stereo not drawn)	·	·	·	7	·	·
COc1ccc(C(=O)NCCCN2CCOCC2)cc1OC	86	98	97	0	·	·
COc1ccc(O)c(-c2cc(-c3cccs3)[nH]n2)c1	64	77	72	24	17	-1
COCCN1CCn2c(nc3cc(NC(=O)NC4CCCCC4)ccc32)C1	91	90	90	-7	-9	-7
COc1ccccc1C(c1nnnn1C(C)(C)C)N1CCN(Cc2ccncc2)CC1 (stereo not drawn)	75	99	97	-5	-8	-1
Cc1occc1-c1nnc(SCC(=O)NCc2cccs2)n1-c1ccc(F)cc1	69	104	29*	-9	2	-4
CC1CCCN(c2ncnc3c2cnn3-c2ccc(Cl)cc2)C1 (stereo not drawn)	·	·	·	·	96*	-7
CCCC/C(C)=N/NC(=O)C(=O)NCCc1ccccc1	·	·	·	-8	·	·

Source: PubChem BioAssay
